For 32 sequences, Tm and folding enthalpy results are on record in the array DNA melting data of Ke et al. (doi:10.1101/2024.01.08.574731).

A short description of series [1]: melting temperature; fluorescence melt of hairpins on a sequencing array, two-state fit, raised by 9.35 °C to match UV melts. Conditions: sodium 0.088 M. In short, it runs like this:
(§1)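 Cy3 fluorescence of library hairpins on a sequenced MiSeq flow cell, with annealed Cy3 and quencher oligos, was imaged in 50 mM Na-HEPES pH 8.0, 25 mM NaCl in 2.5 °C steps up to 60 °C. Signals were normalised to pre-quench Cy3 and to control variants. Melting temperature and folding enthalpy came from bootstrapped two-state fits, inverse-variance combined over four replicates. Fitted temperatures were raised by 9.35 °C to match UV melts.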

Series [2] in a line: folding enthalpy; higher = less favourable; fluorescence melt of hairpins on a sequencing array, two-state fit. As to conditions: sodium 0.088 M. An outline of the steps: as §1

On to GCGTAGCGAAAGCTTTGC ((..(((....)))..)), for which, in series [1], the Tm stood at 42.9 °C. Moreover, the folding enthalpy in series [2] was -7.28 kcal/mol.
On to GCGTAGGAACGC ((((....)))), for which, in series [1], the Tm was determined as 49.2 °C. Also, the folding enthalpy in series [2] is -16.3 kcal/mol.
In the case of GCGTAGGCGAAAGCCCGC (((..(((....)))))), the Tm in series [1] came to 61.9 °C. Also, the folding enthalpy in series [2] is -19.7 kcal/mol.
GCGTAGGGAAACCCACGC ((((.((....)).)))): the Tm in series [1] turned out to be 54.3 °C. Also, the folding enthalpy in series [2] is -37.3 kcal/mol.
As for GCGTAGGGAAACCTACAC (.(((((....))))).), the Tm in series [1] was found to be 40.8 °C. Further, in series [2], the folding enthalpy was -14.5 kcal/mol.
As for GCGTAGGTACGC ((((....)))), the Tm in series [1] amounted to 52.8 °C. Besides, the folding enthalpy in series [2] was -20.3 kcal/mol.
As to GCGTATAAACGC ((((....)))), in series [1], the Tm was 50.4 °C. Further, the folding enthalpy in series [2] is -19.7 kcal/mol.
The corresponding values for GCGTATCACGC ((((...)))) are 56.9 °C and -34.2 kcal/mol.
For the sequence GCGTATGAAAATACGC ((((((....)))))), the Tm in series [1] turned out to be 63 °C. Also, the folding enthalpy in series [2] was -36 kcal/mol.
For GCGTATGGAAACATATGC ((.((((....)))).)), in that order: 47.8 °C and -46.8 kcal/mol.
For GCGTATGGAAACATGTGC ((..(((....)))..)), the Tm in series [1] was 38.8 °C. In addition, the folding enthalpy in series [2] is -11.6 kcal/mol.
For GCGTATTACGC ((((...)))), in that order: 54 °C and -25 kcal/mol.
With GCGTATTCACGC ((((....)))), the Tm in series [1] was 53 °C. For the same sequence, the folding enthalpy in series [2] was -25.6 kcal/mol.
Regarding GCGTCAGAACGC ((((....)))), the Tm in series [1] worked out at 52 °C. Moreover, in series [2], the folding enthalpy was -23.6 kcal/mol.
For the sequence GCGTCAGCACGC ((((....)))), the Tm in series [1] stood at 61.9 °C. Also, the folding enthalpy in series [2] was -8.99 kcal/mol.
For the sequence GCGTCAGGAAACCGACAC (.(((.(....).))).), in series [1], the Tm turned out to be 27.4 °C. Further, in series [2], the folding enthalpy was -16 kcal/mol.
For GCGTCAGGAAACCGACGC (((((.(....).))))), in that order: 58.6 °C and -32.9 kcal/mol.
For GCGTCAGGACGC ((((....)))), in that order: 56.5 °C and -26 kcal/mol.
With GCGTCATCACGC ((((....)))), in series [1], the Tm is 50.4 °C. For the same sequence, the folding enthalpy in series [2] was -22.5 kcal/mol.
The corresponding values for GCGTCCACACGC ((((....)))) are 52.4 °C and -27.1 kcal/mol.
For GCGTCCACGAAAGTGCGC (((..(((....)))))), in that order: 48.6 °C and -23.3 kcal/mol.
In the case of GCGTCCGAAAGGAACCGC ((((((....)))..))), the Tm in series [1] turned out to be 48.5 °C. Besides, the folding enthalpy in series [2] was -20.3 kcal/mol.
As for GCGTCCGAAAGGAGTCGC ((((((....)))..))), the Tm in series [1] worked out at 49.5 °C. The folding enthalpy in series [2] is -22.9 kcal/mol.
With GCGTCCGAAAGGATCCGC ((((((....)))..))), the Tm in series [1] stood at 44.7 °C. Further, the folding enthalpy in series [2] is -21.2 kcal/mol.
GCGTCCGAACGC ((((....)))): the Tm in series [1] worked out at 53.2 °C. The folding enthalpy in series [2] was -21.8 kcal/mol.
For GCGTCCGGAAACGGACAC (.(((((....))))).), in that order: 51 °C and -11.2 kcal/mol.
Regarding GCGTCCGGACGC ((((....)))), in series [1], the Tm is 60.3 °C. Moreover, in series [2], the folding enthalpy was -40.9 kcal/mol.
The corresponding values for GCGTCCTCGAAAGAGCGC (((..(((....)))))) are 48.4 °C and -24.9 kcal/mol.
GCGTCGCCACGC ((((....)))): in series [1], the Tm turned out to be 53.7 °C. Further, the folding enthalpy in series [2] was -15.9 kcal/mol.
With GCGTCGCGAAAGCCACGC ((((.((....)).)))), the Tm in series [1] turned out to be 64 °C. The folding enthalpy in series [2] was -31.1 kcal/mol.
Consider GCGTCGCGAAAGCCGCGC (((..((....))..))), for which the Tm in series [1] worked out at 66 °C. Moreover, the folding enthalpy in series [2] is -29.7 kcal/mol.
Consider GCGTCGCGAAAGCTAAGC ((.(.((....)).).)), for which, in series [1], the Tm was found to be 51.4 °C. Moreover, the folding enthalpy in series [2] is -20.2 kcal/mol.
